Calls of active or inactive are those of the source. The calls are words filed in the database; no cut-off is given here.
Experiments:
[1] = Metal chelating activity assessed as absorption maximum for compound-Zn2+ complex formation at 75 uM after 30 mins by UV-Vis spectrophotometric method; format: functional
Summary of the method: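 UV-Vis spectra in ethanol of compound at 75 µM alone or after 30 min incubation with CuSO4, FeSO4, FeCl3 or ZnCl2 (150 µM). Absorption maxima recorded.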

SH-SY5Y [2] = assay: Neuroprotective activity in human SH-SY5Y cells assessed as reduction in amyloid beta (1 to 42)-induced exocytosis at 20 uM after 4 hrs by MTT dye based microscopic method; format: functional, cell-based
Summary of the method: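 SH-SY5Y cells seeded at 3 x 10^4 cells/well, grown 24 h. Treated with compound (20 µM) plus Aβ1-42 oligomers (10 µM) for 4 h at 37 °C. Oligomers were prepared from HFIP-treated, DMSO-dissolved peptide and checked by TEM. MTT (5 mg/mL in PBS) added for 2 h. Cells inspected by light microscopy for needle-like exocytosed formazan crystals.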

[3] = target: T1, Nuclear factor erythroid 2-related factor 2 (Homo sapiens) (UniProt Q16236); assay: Induction of Nrf2 nuclear translocation in human SH-SY5Y cells assessed as Nrf2 binding to antioxidant response element at 20 uM measured after 1 to 6 hrs by TransAM ELISA; format: cell-based; conditions: TDE = time-dependent effect
T1 sequence (whole entry): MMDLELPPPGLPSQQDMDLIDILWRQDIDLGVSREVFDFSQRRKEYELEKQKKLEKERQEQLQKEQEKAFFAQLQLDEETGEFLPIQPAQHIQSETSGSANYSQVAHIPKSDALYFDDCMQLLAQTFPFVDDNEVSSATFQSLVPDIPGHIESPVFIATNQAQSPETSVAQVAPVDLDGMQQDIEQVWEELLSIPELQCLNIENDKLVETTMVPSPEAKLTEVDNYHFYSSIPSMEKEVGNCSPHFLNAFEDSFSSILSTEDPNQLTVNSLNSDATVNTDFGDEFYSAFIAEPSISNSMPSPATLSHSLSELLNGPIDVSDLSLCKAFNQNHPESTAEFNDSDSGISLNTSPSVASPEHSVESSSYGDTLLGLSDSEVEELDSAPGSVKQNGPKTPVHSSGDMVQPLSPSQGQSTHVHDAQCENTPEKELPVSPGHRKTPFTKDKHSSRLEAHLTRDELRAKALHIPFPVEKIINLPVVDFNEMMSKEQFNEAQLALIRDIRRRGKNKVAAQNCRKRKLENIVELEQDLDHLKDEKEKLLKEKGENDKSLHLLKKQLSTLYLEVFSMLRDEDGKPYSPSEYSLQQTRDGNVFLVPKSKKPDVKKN
Summary of the method: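 SH-SY5Y cells seeded at 2×10^6 per 60 mm dish, grown 24 h, then given 20 µM compound for 1-6 h at 37 °C. Nuclear extracts prepared by kit. 20 µg nuclear protein tested for Nrf2 DNA binding by TransAM Nrf2 immunoassay. Expressed as % of control cells; mean ± SD of three experiments. Nrf2-transfected COS-7 cells served as positive control.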

SH-SY5Y [4] = assay: Antioxidant activity in human SH-SY5Y cells assessed as reduction in H2O2-induced reactive oxygen species formation measured after 24 hrs by DCFH-DA probe based fluorescence assay; format: functional, cell-based
[5] = Cytotoxicity against human SH-SY5Y cells assessed as reduction in cell viability at 40 uM after 24 hrs by MTT assay relative to control; format: cell-based; conditions: read-out: INH
Summary of the method: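 SH-SY5Y cells seeded at 2 x 10^4 cells/well, grown 24 h, then exposed to compound 1.25–40 µM for 24 h at 37 °C. MTT (5 mg/mL in PBS) added for 2 h and formazan dissolved in isopropanol. Read at 570 nm, reference 690 nm. Viability loss reported as percent at the top concentration, 40 µM.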

Mus musculus = assay: In vivo inhibition of COX-2 activity in carrageenan-induced Swiss mouse serum at 100 umol/kg, po pretreated for 1 hr followed by carrageenan challenge after 3 hrs by ELISA relative to control; format: functional
Summary of the method: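 Male Swiss mice given oral drug (100 µmol/kg) or vehicle 1 h before intraplantar carrageenan (legend: 400 µg/paw). At 3 h, animals anaesthetised with chloral hydrate and cardiac blood taken. Serum separated (1500 rpm, 20 min) and frozen at -70 °C. COX-1, COX-2 and 5-LOX measured by specific sandwich ELISA at 450 nm. Expressed as % enzymatic activity, mean ± SEM, n=8.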

SMILES: COc1cc(/C=C/C(=O)OCC2CCN(Cc3ccccc3)CC2)ccc1O
- Activity [1]: inactive
- Activity (SH-SY5Y [2]): inactive
- Activity [3]: Tde
- Activity (SH-SY5Y [4]): Dose-dependent effect
- IC50 (SH-SY5Y [4]; Homo sapiens, SH-SY5Y, 24 h, read-out: IC50): 16.9 µM
- cytotoxicity at 24 h, 40 µM [5]: 6%
- inhibition in vivo at 100 µmol/kg (Mus musculus): 27%

— ChEMBL document CHEMBL4038269, “Design, synthesis and evaluation of novel feruloyl-donepezil hybrids as potential multitarget drugs for the treatment of Alzheimer's disease” (Eur J Med Chem, 2017)
